Tests used:
[1] = Cytotoxicity against MDCK cells after 3 days by fluorescein diacetate-based fluorimetric analysis; assay type: cell-based, Canis lupus familiaris; conditions: dog
How it was run: (§1)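 Confluent MDCK monolayers were mock-infected or infected with about 50-100 PFU of influenza virus per well. At read-out the medium was removed and cells were stained with fluorescein diacetate in PBS for 20 min at 35 °C. Fluorescence was read at ex 485/em 538 nm. CC50 and EC50 were derived from the fluorescence, and the selectivity index was taken as CC50/EC50.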

Influenza A virus = assay: Antiviral activity against Influenza A virus (A/Taiwan/1/1986(H1N1)) infected in MDCK cells assessed as inhibition of virus-induced cytopathogenicity at 1 hr post-infection measured after 3 days by fluorescein-diacetate based fluorimetric analysis; assay type: functional, organism-based; how it was run: as §1
Influenza B virus [2] = assay: Antiviral activity against Influenza B virus (B/Taiwan/2/62) infected in MDCK cells assessed as inhibition of virus-induced cytopathogenicity at 1 hr post-infection measured after 3 days by fluorescein-diacetate based fluorimetric analysis; assay type: functional, organism-based; how it was run: as §1
Influenza B virus [3] = assay: Antiviral activity against Influenza B virus (B/Lee/40) infected in MDCK cells assessed as inhibition of virus-induced cytopathogenicity at 1 hr post-infection measured after 3 days by fluorescein-diacetate based fluorimetric analysis; assay type: functional, organism-based; conditions: B/Lee/1940, MDCK; how it was run: as §1
Influenza B virus [4] = assay: Antiviral activity against Influenza B virus (B/Panama/45/1990) infected in MDCK cells assessed as inhibition of virus-induced cytopathogenicity at 1 hr post-infection measured after 3 days by fluorescein-diacetate based fluorimetric analysis; assay type: functional, cell-based; conditions: B/Panama/45/1990, MDCK; how it was run: as §1
Influenza B virus [5] = assay: Antiviral activity against Influenza B virus (B/Brisbane/60/2008) infected in MDCK cells assessed as inhibition of virus-induced cytopathogenicity at 1 hr post-infection measured after 3 days by fluorescein-diacetate based fluorimetric analysis; assay type: functional, cell-based; conditions: B/Brisbane/60/2008, MDCK; how it was run: as §1
[6] = Selectivity ratio of CC50 for MDCK cells to EC50 for Influenza B virus (B/Panama/45/1990); assay type: ADME, cell-based; conditions: dog, read-out: Ratio CC50/EC50; how it was run: as §1
MDCK = assay: Cytotoxicity against MDCK cells assessed as cell death at 500 uM after 3 days by fluorescein diacetate-based fluorimetric analysis; parameters: species or system Canis lupus familiaris; conditions: dog, 72 h
Human alphaherpesvirus 2 = assay: Antiviral activity against Herpes simplex virus 2 MS infected in Vero cells assessed as inhibition of virus-induced cytopathogenicity by MTT assay; assay type: functional, organism-based; conditions: Human alphaherpesvirus 2, MS
How it was run: (§2)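 MTT-based CPE assay in Vero cells with HSV-1 strain F or HSV-2 strain MS. CC50 is the concentration that reduces viability of uninfected Vero cells by 50%. EC50 is the concentration that improves viability of HSV-infected cells by 50%.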

[7] = Cytotoxicity against human MT4 cells by MTT assay; assay type: cell-based
How it was run: (§3)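 MTT-based CPE assay in MT4 cells. CC50 is the concentration that reduces viability of uninfected MT4 cells by 50%. EC50 is the concentration that improves viability of HIV-infected cells by 50%.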

[8] = system: Human immunodeficiency virus 2; assay: Antiviral activity against Human immunodeficiency virus 2 ROD infected in MT4 cells assessed as inhibition of virus-induced cytopathogenicity by MTT assay; assay type: functional, organism-based; conditions: Human immunodeficiency virus 2, ISOLATE ROD; how it was run: as §3
Human alphaherpesvirus 1 = assay: Antiviral activity against Herpes simplex virus 1 F infected in Vero cells assessed as inhibition of virus-induced cytopathogenicity by MTT assay; assay type: functional, organism-based; conditions: Human alphaherpesvirus 1, strain F; how it was run: as §2
[9] = Selectivity ratio of CC50 for MDCK cells to EC50 for Influenza B virus (B/Taiwan/2/62); assay type: ADME, cell-based; conditions: dog, read-out: Ratio CC50/EC50; how it was run: as §1
[10] = Cytotoxicity against african green monkey Vero cells by MTT assay; assay type: cell-based; conditions: chlorocebus sabaeus; how it was run: as §2
[11] = system: Human immunodeficiency virus 1; assay: Antiviral activity against Human immunodeficiency virus 1 3B infected in MT4 cells assessed as inhibition of virus-induced cytopathogenicity by MTT assay; assay type: functional, organism-based; how it was run: as §3
[12] = Selectivity ratio of CC50 for MDCK cells to EC50 for Influenza B virus (B/Brisbane/60/2008); assay type: ADME, cell-based; conditions: dog, read-out: Ratio CC50/EC50; how it was run: as §1
[13] = Selectivity ratio of CC50 for MDCK cells to EC50 for Influenza B virus (B/Lee/40); assay type: ADME, cell-based; conditions: dog, read-out: Ratio CC50/EC50; how it was run: as §1

Row | Structure (SMILES) | CC50 at 72 h [1] [µM] | EC50 (Influenza A virus) [µM] | EC50 (Influenza B virus [2]) [µM] | EC50 (Influenza B virus [3]) [µM] | EC50 (Influenza B virus [4]) [µM] | EC50 (Influenza B virus [5]) [µM] | also measured
1 | CCc1ccc2c(c1)OC1(OC(=O)c3ccccc31)C2=O (stereo not drawn) | 103 | 34.6 | 12.1 | 34.4 | 11.2 | 32.2 | –
2 | Cc1cc(C)c2c(c1)OC1(OC(=O)c3ccccc31)C2=O (stereo not drawn) | > 500 | 11.4 | > 500 | > 500 | > 500 | > 500 | –
3 | O=C1OC2(Oc3cc4c(cc3C2=O)CCC4)c2ccccc21 (stereo not drawn) | 80.4 | 9.8 | 5.7 | 10.6 | 2.1 | 4.8 | –
4 | O=C1OC2(Oc3cc(F)ccc3C2=O)c2ccccc21 (stereo not drawn) | > 500 | 100 | – | – | 8.2 | – | selectivity ratio [6]: > 15; Activity (MDCK): > 20%
5 | Cc1cc2c(cc1C)C(=O)C1(OC(=O)c3ccccc31)O2 (stereo not drawn) | > 500 | 23.4 | 3.6 | 16.1 | 3 | 4.8 | EC50 (Human alphaherpesvirus 2): > 312 µM; CC50 [7]: 158 µM; EC50 [8]: > 158 µM; EC50 (Human alphaherpesvirus 1): > 312 µM; selectivity ratio [9]: 30; CC50 [10]: 312 µM; selectivity ratio [6]: > 15; EC50 [11]: > 158 µM; selectivity ratio [12]: 30; selectivity ratio [13]: 30
6 | O=C1OC2(Oc3ccc(Cl)cc3C2=O)c2ccccc21 (stereo not drawn) | 153 | 25.2 | 21.7 | 38.8 | 7.8 | 28.6 | –
7 | O=C1OC2(Oc3ccc(-c4ccccc4)cc3C2=O)c2ccccc21 (stereo not drawn) | 30.3 | > 30.3 | 10.8 | 14.1 | 6.6 | 12.1 | selectivity ratio [6]: < 5
8 | Cc1ccc2c(c1C)OC1(OC(=O)c3ccccc31)C2=O (stereo not drawn) | 370 | 7.1 | 28.9 | 32 | 9.9 | 23.5 | –
9 | Nc1ccc2c(c1)OC1(OC(=O)c3ccccc31)C2=O (stereo not drawn) | 305 | 49 | – | – | 27.4 | – | –
10 | O=C1OC2(Oc3cc4ccccc4cc3C2=O)c2ccccc21 (stereo not drawn) | > 500 | 206 | 39.4 | 159 | 96.1 | 132 | –
11 | NC(=O)c1nc(F)cnc1O [FAVIPIRAVIR] | > 100 | 6.95 | 2.84 | 1.93 | 1.94 | 1.32 | –
12 | Nc1nc2c(ncn2COCCO)c(=O)[nH]1 [ACYCLOVIR] | – | – | – | – | – | – | EC50 (Human alphaherpesvirus 2): 58.6 µM; EC50 (Human alphaherpesvirus 1): 1.7 µM; CC50 [10]: > 50 µM
13 | CCOC(=O)c1ccc2c(c1)C(=O)C1(OC(=O)c3ccccc31)O2 (stereo not drawn) | > 500 | > 500 | – | – | > 500 | – | –
14 | O=C1OC2(Oc3c(cccc3-c3ccccc3)C2=O)c2ccccc21 (stereo not drawn) | 29.2 | 12.9 | 8.3 | 12.2 | 4.3 | 11.2 | selectivity ratio [6]: < 5
15 | Cc1ccc2c(c1)C(=O)C1(OC(=O)c3ccccc31)O2 (stereo not drawn) | 293 | 32.9 | 24.8 | 32.8 | 7.6 | 28 | –
16 | COc1ccc2c(c1)OC1(OC(=O)c3ccccc31)C2=O (stereo not drawn) | > 500 | > 500 | – | – | > 500 | – | –
17 | CCc1ccc2c(c1)C(=O)C1(OC(=O)c3ccccc31)O2 (stereo not drawn) | 112 | 28.1 | 9.3 | 31.2 | 7.5 | 25.4 | –
18 | O=C1OC2(Oc3cc(Cl)ccc3C2=O)c2ccccc21 (stereo not drawn) | > 500 | > 500 | – | – | > 500 | – | –

Row | Structure (SMILES) | CC50 at 72 h [1] [µM] | EC50 (Influenza A virus) [µM] | EC50 (Influenza B virus [2]) [µM] | EC50 (Influenza B virus [3]) [µM] | EC50 (Influenza B virus [4]) [µM] | EC50 (Influenza B virus [5]) [µM] | also measured
19 | O=c1[nH]cnc2c1ncn2[C@H]1CC[C@@H](CO)O1 [DIDANOSINE] | – | – | – | – | – | – | CC50 [7]: > 500 µM; EC50 [8]: 34.7 µM; EC50 [11]: 7.8 µM
20 | Cc1ccc(C)c2c1OC1(OC(=O)c3ccccc31)C2=O (stereo not drawn) | 187 | > 187 | 66.6 | > 187 | > 187 | 42.7 | –
21 | Cc1cc2c(cc1C)C1(OC2=O)Oc2cc(C(C)C)ccc2C1=O (stereo not drawn) | > 500 | 321 | – | – | > 500 | – | –
22 | O=C1OC2(Oc3cc(-c4ccccc4)ccc3C2=O)c2ccccc21 (stereo not drawn) | 36.3 | 7.6 | – | – | < 6.2 | – | selectivity ratio [6]: < 5
23 | Cc1cccc2c1OC1(OC(=O)c3ccccc31)C2=O (stereo not drawn) | > 500 | 83.2 | 53 | 199 | 24.7 | 104 | –
24 | COc1cccc2c1OC1(OC(=O)c3ccccc31)C2=O (stereo not drawn) | 253 | 126 | 42.3 | 58.2 | 23.6 | 81.1 | –
25 | O=C1OC2(Oc3c(Cl)ccc(Cl)c3C2=O)c2ccccc21 (stereo not drawn) | 86 | 25.5 | – | – | 18.4 | – | –
26 | CC(C)c1ccc2c(c1)OC1(OC(=O)c3ccccc31)C2=O (stereo not drawn) | 314 | 148 | – | – | 44.9 | – | –
27 | O=C1OC2(Oc3c(ccc4ccccc34)C2=O)c2ccccc21 (stereo not drawn) | 40.4 | < 6.2 | – | – | < 6.2 | – | –
28 | NC12CC3CC(CC(C3)C1)C2 [AMANTADINE] | > 100 | 0.6 | > 100 | > 100 | > 100 | > 100 | –
29 | COc1cc2c(cc1OC)C1(OC2=O)Oc2cc(C(C)C)ccc2C1=O (stereo not drawn) | > 500 | > 500 | – | – | 33.3 | – | selectivity ratio [6]: > 15; Activity (MDCK): 47%
30 | O=C1OC2(Oc3c(Cl)cccc3C2=O)c2ccccc21 (stereo not drawn) | > 500 | 174 | 61.4 | 227 | 21.7 | 96.3 | –
31 | Nc1ccn([C@H]2CC[C@@H](CO)O2)c(=O)n1 [ZALCITABINE] | – | – | – | – | – | – | CC50 [7]: 75.2 µM; EC50 [8]: 0.4 µM; EC50 [11]: 0.4 µM
32 | Cc1cc2c(c(C)c1C)C(=O)C1(OC(=O)c3ccccc31)O2 (stereo not drawn) | > 500 | > 500 | 23.2 | 254 | 11 | 103 | –
33 | O=C1OC2(Oc3ccccc3C2=O)c2ccccc21 (stereo not drawn) | > 500 | > 500 | – | – | 88.1 | – | selectivity ratio [6]: 20
34 | CCCc1ccc2c(c1)C(=O)C1(OC(=O)c3ccccc31)O2 (stereo not drawn) | 100 | 30.8 | 25 | 33.7 | 9.8 | 27.6 | –
35 | Cc1ccc2c(c1)OC1(OC(=O)c3ccccc31)C2=O (stereo not drawn) | 376 | 27.8 | 31.2 | 59.9 | 25.7 | 46.9 | –

Source: ChEMBL document CHEMBL2331187, “Efficient synthesis of 3H,3'H-spiro[benzofuran-2,1'-isobenzofuran]-3,3'-dione as novel skeletons specifically for influenza virus type B inhibition” (Eur J Med Chem, 2013)
